Reference: article PMC10373460 (ACS Omega, 2023)
Entries after “also recorded” stand apart in the source; their conditions may differ.

Assays:
[1] = target: α-glucosidase from S. cerevisiae E.C. 3.2.1.20 (Saccharomyces cerevisiae, UniProt P53341); experiment: Inhibition of α-glucosidase activity in vitro; format: biochemical; conditions: for inhibition at 10 µM: read-out: %inhibition (10 μM)
α-glucosidase = α-glucosidase (Saccharomyces cerevisiae, UniProt P53341); experiment: Enzyme kinetic study; format: biochemical; conditions: for inhibition mode: Lineweaver–Burk plots, Km increased, Vmax unaffected
Outline: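 S. cerevisiae α-glucosidase solution (0.1 U/mL) and pNPG substrate solution (1 mM) prepared in […] pH 6.9 phosphate buffer. Enzyme preincubated with test compound (DMSO stock) for 10 min at 37 °C, then substrate added for 20 min at 37 °C. Stopped with 1 M Na2CO3, read at 405 nm. Lineweaver–Burk plots at several inhibitor concentrations; Ki from secondary replot of slope versus concentration.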

Sequence of α-glucosidase from S. cerevisiae E.C. 3.2.1.20 (P53341 whole entry): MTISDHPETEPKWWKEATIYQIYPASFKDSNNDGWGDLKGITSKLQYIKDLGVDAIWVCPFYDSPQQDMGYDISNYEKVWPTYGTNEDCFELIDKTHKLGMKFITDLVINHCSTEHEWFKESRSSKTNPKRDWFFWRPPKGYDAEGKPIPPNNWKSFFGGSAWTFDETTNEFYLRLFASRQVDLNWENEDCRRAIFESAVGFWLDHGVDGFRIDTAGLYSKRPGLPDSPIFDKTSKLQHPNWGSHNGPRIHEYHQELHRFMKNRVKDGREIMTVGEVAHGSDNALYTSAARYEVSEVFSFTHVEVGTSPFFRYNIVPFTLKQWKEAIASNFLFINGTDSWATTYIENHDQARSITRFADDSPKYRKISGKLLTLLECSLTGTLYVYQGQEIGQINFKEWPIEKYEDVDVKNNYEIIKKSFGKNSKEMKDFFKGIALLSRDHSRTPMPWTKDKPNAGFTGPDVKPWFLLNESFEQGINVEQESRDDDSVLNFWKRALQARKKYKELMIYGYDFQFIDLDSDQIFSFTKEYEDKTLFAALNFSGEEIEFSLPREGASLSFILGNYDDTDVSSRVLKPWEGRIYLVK
Sequence of α-glucosidase (P53341 whole entry): as above

Structure (SMILES) | IC50 [1] [µM] | also measured
O=c1oc2ccccc2c(O)c1C(c1ccc(Cl)cc1Cl)c1c(O)c2ccccc2oc1=O [Compound 7, 3,3′-((2,4-Dichlorophenyl)methylene)bis(4-hydroxy-2H-chromen-2-one)] | 3.15 ± 0.31 | –
O=c1oc2ccccc2c(O)c1C(c1cccc(Cl)c1)c1c(O)c2ccccc2oc1=O [Compound 3, 3,3′-((3-Chlorophenyl)methylene)bis(4-hydroxy-2H-chromen-2-one)] | 6.06 ± 0.06 | –
O=c1oc2ccccc2c(O)c1C(c1ccc(F)cc1)c1c(O)c2ccccc2oc1=O [Compound 5, 3,3′-((4-Fluorophenyl)methylene)bis(4-hydroxy-2H-chromen-2-one)] | 12.31 ± 0.08 | –
O=c1cc(O)c2ccccc2o1 [4-hydroxycoumarin] | > 200 | –
COc1cc(C(c2c(O)c3ccccc3oc2=O)c2c(O)c3ccccc3oc2=O)ccc1O [Compound 15, 3,3′-((4-Hydroxy-3-methoxyphenyl)methylene)bis(4-hydroxy-2H-chromen-2-one)] | 15.2 ± 0.45 | –
COc1ccc(C(c2c(O)c3ccccc3oc2=O)c2c(O)c3ccccc3oc2=O)cc1Br [Compound 13, 3,3′-((3-Bromo-4-methoxyphenyl)methylene)bis(4-hydroxy-2H-chromen-2-one)] | 3.8 ± 0.05 | –
O=c1oc2ccccc2c(O)c1C(c1ccc(Cl)cc1)c1c(O)c2ccccc2oc1=O [Compound 4, 3,3′-((4-Chlorophenyl)methylene)bis(4-hydroxy-2H-chromen-2-one)] | 3.19 ± 0.41 | –
O=c1oc2ccccc2c(O)c1C(c1ccc(Br)cc1)c1c(O)c2ccccc2oc1=O [Compound 6, 3,3′-((4-Bromophenyl)methylene)bis(4-hydroxy-2H-chromen-2-one)] | 2.95 ± 0.05 | –
COc1cc(C(c2c(O)c3ccccc3oc2=O)c2c(O)c3ccccc3oc2=O)cc(Br)c1O [Compound 16, 3,3′-((3-Bromo-4-hydroxy-5-methoxyphenyl)methylene)bis(4-hydroxy-2H-chromen-2-one)] | 5.1 ± 0.18 | –
O=c1oc2ccccc2c(O)c1C(c1ccc(Br)c([N+](=O)[O-])c1)c1c(O)c2ccccc2oc1=O [Compound 10, 3,3′-((4-Bromo-3-nitrophenyl)methylene)bis(4-hydroxy-2H-chromen-2-one)] | 3.41 ± 0.17 | –
O=c1oc2ccccc2c(O)c1C(c1cccc([N+](=O)[O-])c1)c1c(O)c2ccccc2oc1=O [Compound 9, 3,3′-((3-Nitrophenyl)methylene)bis(4-hydroxy-2H-chromen-2-one)] | 14.8 ± 0.32 | –
CCCCCCCCOc1c(Br)cc(C(c2c(O)c3ccccc3oc2=O)c2c(O)c3ccccc3oc2=O)cc1Br [Compound 19, 3,3′-((3,5-Dibromo-4-(octyloxy)phenyl)methylene)bis(4-hydroxy-2H-chromen-2-one)] | – | inhibition at 10 µM [1]: 98.95 ± 0.26%; Ki (α-glucosidase): 1.8 µM; inhibition mode (α-glucosidase): competitive inhibition
O=c1oc2ccccc2c(O)c1C(c1ccccc1)c1c(O)c2ccccc2oc1=O [Compound 1, 3,3′-(Phenylmethylene)bis(4-hydroxy-2H-chromen-2-one)] | 30.8 ± 1.25 | –
COc1c(Br)cc(C(c2c(O)c3ccccc3oc2=O)c2c(O)c3ccccc3oc2=O)cc1Br [Compound 17, 3,3′-((3,5-Dibromo-4-methoxyphenyl)methylene)bis(4-hydroxy-2H-chromen-2-one)] | – | inhibition at 10 µM [1]: 99.77 ± 0.49%; Ki (α-glucosidase): 4.81 µM
O=c1oc2ccccc2c(O)c1C(c1ccc(F)c(Br)c1)c1c(O)c2ccccc2oc1=O [Compound 11, 3,3′-((3-Bromo-4-fluorophenyl)methylene)bis(4-hydroxy-2H-chromen-2-one)] | 2.89 ± 0.25 | –
O=c1oc2ccccc2c(O)c1C(c1cc(Br)c(O)c(Br)c1)c1c(O)c2ccccc2oc1=O [Compound 14, 3,3′-((3,5-Dibromo-4-hydroxyphenyl)methylene)bis(4-hydroxy-2H-chromen-2-one)] | 2.38 ± 0.24 | –
CCCCOc1c(Br)cc(C(c2c(O)c3ccccc3oc2=O)c2c(O)c3ccccc3oc2=O)cc1Br [Compound 18, 3,3′-((3,5-Dibromo-4-butoxyphenyl)methylene)bis(4-hydroxy-2H-chromen-2-one)] | – | inhibition at 10 µM [1]: 99.67 ± 0.42%; Ki (α-glucosidase): 3.93 µM; inhibition mode (α-glucosidase): competitive inhibition; also recorded: competitive binding mode
O=c1oc2ccccc2c(O)c1C(c1ccc(O)c(Br)c1)c1c(O)c2ccccc2oc1=O [Compound 12, 3,3′-((3-Bromo-4-hydroxyphenyl)methylene)bis(4-hydroxy-2H-chromen-2-one)] | 4.15 ± 0.06 | –
O=c1oc2ccccc2c(O)c1C(c1ccccc1Cl)c1c(O)c2ccccc2oc1=O [Compound 2, 3,3′-((2-Chlorophenyl)methylene)bis(4-hydroxy-2H-chromen-2-one)] | 8.12 ± 0.59 | –
O=c1oc2ccccc2c(O)c1C(c1ccc(Cl)c(Cl)c1)c1c(O)c2ccccc2oc1=O [Compound 8, 3,3′-((3,4-Dichlorophenyl)methylene)bis(4-hydroxy-2H-chromen-2-one)] | 1.9 ± 0.14 | –
